Laboratory results: ChEMBL document CHEMBL2163192, “N,N-Dimethyl-[9-(arylsulfonyl)-2,3,4,9-tetrahydro-1H-carbazol-3-yl]amines as novel, potent and selective 5-HT₆ receptor antagonists” (Bioorg Med Chem Lett, 2012)
pIC50, pKi: −log10 of the molar value.

Experiments:
[1] = molecular target: T1, 5-hydroxytryptamine receptor 6 (Homo sapiens, UniProt P50406); assay: Displacement of [3H]LSD from human cloned 5-HT6 receptor expressed in HEK293 cells; assay type: cell-based
[2] = molecular target: D(2) dopamine receptor (Homo sapiens) (UniProt P14416); assay: Inhibition of dopamine D2 receptor at 10 uM
Chain of D(2) dopamine receptor (Homo sapiens) (P14416 whole entry): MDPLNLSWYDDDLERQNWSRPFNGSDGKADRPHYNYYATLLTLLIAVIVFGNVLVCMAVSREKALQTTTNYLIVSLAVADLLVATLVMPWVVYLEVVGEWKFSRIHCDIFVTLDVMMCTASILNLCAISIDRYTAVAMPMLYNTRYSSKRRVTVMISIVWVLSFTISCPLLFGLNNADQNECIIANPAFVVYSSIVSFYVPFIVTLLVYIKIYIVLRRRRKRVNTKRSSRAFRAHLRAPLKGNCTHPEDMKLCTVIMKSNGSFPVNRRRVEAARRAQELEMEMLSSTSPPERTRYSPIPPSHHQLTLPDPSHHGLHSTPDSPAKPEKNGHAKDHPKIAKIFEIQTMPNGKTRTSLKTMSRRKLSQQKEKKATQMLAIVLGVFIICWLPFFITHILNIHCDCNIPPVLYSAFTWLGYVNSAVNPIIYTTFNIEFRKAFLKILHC
Outline: (§1)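 In-house selectivity panel of related receptors and transporters; each compound tested at 1 μM and 10 μM; percent inhibition determined in duplicate and the mean of the two reported.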

[3] = molecular target: T2, Alpha-1B adrenergic receptor (Homo sapiens) (UniProt P35368); assay: Inhibition of alpha1B adrenergic receptor at 1 uM; outline: as §1
T2 sequence (whole entry): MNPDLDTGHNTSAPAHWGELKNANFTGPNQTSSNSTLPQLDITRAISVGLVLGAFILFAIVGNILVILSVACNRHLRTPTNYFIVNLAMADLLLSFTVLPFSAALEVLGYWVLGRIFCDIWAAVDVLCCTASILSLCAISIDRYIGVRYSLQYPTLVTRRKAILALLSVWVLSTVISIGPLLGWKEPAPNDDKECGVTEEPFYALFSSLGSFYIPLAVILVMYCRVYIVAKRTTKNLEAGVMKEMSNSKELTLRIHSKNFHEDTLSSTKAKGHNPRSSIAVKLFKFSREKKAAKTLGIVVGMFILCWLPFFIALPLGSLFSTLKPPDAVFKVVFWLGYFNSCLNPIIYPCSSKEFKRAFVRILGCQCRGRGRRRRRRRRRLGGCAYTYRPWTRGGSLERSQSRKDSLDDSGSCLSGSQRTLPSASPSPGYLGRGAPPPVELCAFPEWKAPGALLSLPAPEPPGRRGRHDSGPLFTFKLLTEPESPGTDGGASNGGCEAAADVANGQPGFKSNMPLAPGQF

[4] = molecular target: Histamine H3 receptor (Homo sapiens) (UniProt Q9Y5N1); assay: Inhibition of histamine H3 receptor at 10 uM; outline: as §1
Chain of Histamine H3 receptor (Homo sapiens) (Q9Y5N1 whole entry): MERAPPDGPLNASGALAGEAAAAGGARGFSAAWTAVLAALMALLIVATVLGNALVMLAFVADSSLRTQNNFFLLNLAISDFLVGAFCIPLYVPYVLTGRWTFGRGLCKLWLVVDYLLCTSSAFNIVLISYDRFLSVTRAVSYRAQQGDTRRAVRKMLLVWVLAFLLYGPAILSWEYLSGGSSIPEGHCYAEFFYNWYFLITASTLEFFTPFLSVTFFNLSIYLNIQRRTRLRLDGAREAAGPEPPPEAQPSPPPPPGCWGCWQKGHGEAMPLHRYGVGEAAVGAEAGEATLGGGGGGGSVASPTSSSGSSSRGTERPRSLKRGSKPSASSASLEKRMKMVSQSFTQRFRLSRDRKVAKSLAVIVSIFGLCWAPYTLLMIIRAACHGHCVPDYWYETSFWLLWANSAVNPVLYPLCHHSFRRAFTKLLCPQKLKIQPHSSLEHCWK

[5] = molecular target: Sodium-dependent serotonin transporter (Homo sapiens) (UniProt P31645); assay: Inhibition of SERT at 10 uM; outline: as §1
Chain of Sodium-dependent serotonin transporter (Homo sapiens) (P31645 whole entry, looked up): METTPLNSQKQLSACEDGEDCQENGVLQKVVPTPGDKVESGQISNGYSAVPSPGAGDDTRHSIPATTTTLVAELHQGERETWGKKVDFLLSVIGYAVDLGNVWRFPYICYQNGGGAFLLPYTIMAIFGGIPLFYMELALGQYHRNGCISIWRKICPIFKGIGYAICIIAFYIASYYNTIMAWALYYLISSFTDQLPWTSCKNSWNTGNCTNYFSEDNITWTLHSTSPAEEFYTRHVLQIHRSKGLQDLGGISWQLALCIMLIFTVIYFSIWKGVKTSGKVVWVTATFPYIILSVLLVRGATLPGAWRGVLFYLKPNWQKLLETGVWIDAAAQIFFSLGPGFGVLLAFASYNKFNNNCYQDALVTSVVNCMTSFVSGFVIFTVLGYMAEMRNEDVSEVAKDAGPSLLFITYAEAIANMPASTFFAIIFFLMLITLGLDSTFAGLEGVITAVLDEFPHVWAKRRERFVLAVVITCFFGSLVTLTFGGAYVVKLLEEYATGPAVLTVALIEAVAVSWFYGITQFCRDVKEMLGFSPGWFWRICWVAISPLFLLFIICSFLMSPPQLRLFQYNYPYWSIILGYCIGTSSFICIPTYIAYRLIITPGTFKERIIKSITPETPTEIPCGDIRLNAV

[6] = molecular target: T2, Alpha-1B adrenergic receptor (Homo sapiens); assay: Inhibition of alpha1B adrenergic receptor at 10 uM; outline: as §1
[7] = molecular target: Sodium-dependent dopamine transporter (Homo sapiens) (UniProt Q01959); assay: Inhibition of DAT at 1 uM; outline: as §1
Chain of Sodium-dependent dopamine transporter (Homo sapiens) (Q01959 whole entry): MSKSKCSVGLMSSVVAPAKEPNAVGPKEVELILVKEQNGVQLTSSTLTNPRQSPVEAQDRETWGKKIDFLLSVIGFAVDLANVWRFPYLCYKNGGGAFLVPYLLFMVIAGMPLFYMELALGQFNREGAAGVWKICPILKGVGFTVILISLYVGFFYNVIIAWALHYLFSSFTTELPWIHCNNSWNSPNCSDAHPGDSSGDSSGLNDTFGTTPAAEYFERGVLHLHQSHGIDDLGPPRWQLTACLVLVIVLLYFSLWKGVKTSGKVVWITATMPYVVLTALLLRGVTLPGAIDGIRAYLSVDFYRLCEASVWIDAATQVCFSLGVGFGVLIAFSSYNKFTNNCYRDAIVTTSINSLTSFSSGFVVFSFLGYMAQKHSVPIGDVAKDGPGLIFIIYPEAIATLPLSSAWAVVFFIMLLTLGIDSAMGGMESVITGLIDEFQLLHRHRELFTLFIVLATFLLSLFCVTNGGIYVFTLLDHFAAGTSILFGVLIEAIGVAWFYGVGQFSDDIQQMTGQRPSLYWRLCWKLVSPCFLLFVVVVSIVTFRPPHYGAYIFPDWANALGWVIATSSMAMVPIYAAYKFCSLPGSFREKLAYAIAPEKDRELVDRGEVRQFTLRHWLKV

[8] = molecular target: 5-hydroxytryptamine receptor 2A (Homo sapiens) (UniProt P28223); assay: Inhibition of 5-HT2A receptor at 1 uM; outline: as §1
Chain of 5-hydroxytryptamine receptor 2A (Homo sapiens) (P28223 whole entry): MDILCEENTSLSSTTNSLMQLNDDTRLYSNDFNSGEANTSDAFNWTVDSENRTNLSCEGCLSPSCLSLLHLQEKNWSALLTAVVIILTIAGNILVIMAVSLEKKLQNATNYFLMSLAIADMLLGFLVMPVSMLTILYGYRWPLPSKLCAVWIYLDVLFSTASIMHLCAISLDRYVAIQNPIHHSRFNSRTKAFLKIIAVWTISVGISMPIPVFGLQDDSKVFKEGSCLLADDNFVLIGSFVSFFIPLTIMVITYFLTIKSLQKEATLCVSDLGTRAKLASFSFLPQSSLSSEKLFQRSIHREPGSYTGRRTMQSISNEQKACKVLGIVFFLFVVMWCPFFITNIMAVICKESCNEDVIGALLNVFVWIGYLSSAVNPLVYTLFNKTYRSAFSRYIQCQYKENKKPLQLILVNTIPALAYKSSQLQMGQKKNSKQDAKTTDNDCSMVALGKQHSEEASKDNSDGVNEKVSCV

[9] = molecular target: Histamine H4 receptor (Homo sapiens) (UniProt Q9H3N8); assay: Inhibition of histamine H4 receptor at 10 uM; outline: as §1
Chain of Histamine H4 receptor (Homo sapiens) (Q9H3N8 whole entry): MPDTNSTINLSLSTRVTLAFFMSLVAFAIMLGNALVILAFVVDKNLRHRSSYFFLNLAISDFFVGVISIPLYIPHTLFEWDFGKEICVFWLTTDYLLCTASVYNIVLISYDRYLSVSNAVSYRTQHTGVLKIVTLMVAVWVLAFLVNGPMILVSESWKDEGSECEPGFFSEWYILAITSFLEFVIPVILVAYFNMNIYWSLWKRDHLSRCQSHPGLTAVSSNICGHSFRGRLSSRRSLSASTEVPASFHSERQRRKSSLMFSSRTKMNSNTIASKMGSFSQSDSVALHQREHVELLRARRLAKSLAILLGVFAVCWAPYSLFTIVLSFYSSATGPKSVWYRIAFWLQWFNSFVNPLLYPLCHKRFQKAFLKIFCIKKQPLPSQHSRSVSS

[10] = molecular target: T3, 5-hydroxytryptamine receptor 1A (Homo sapiens) (UniProt P08908); assay: Inhibition of 5-HT1A receptor at 1 uM; outline: as §1
T3 sequence (whole entry): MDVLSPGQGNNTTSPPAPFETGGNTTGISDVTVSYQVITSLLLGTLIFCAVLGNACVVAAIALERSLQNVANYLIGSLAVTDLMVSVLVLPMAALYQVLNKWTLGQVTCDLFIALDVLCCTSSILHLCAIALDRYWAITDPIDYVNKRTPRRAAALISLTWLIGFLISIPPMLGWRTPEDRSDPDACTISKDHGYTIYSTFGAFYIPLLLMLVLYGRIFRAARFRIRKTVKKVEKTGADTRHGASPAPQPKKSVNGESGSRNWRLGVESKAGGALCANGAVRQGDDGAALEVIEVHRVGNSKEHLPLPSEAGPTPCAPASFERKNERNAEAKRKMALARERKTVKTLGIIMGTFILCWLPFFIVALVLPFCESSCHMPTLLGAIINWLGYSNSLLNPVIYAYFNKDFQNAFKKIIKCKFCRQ

[11] = molecular target: D(2) dopamine receptor (Homo sapiens) (UniProt P14416); assay: Inhibition of dopamine D2 receptor at 1 uM; outline: as §1
[12] = molecular target: Sodium-dependent dopamine transporter (Homo sapiens) (UniProt Q01959); assay: Inhibition of DAT at 10 uM; outline: as §1
[13] = molecular target: T3, 5-hydroxytryptamine receptor 1A (Homo sapiens); assay: Inhibition of 5-HT1A receptor at 10 uM; outline: as §1
[14] = molecular target: 5-hydroxytryptamine receptor 2A (Homo sapiens) (UniProt P28223); assay: Inhibition of 5-HT2A receptor at 10 uM; outline: as §1
[15] = molecular target: Histamine H3 receptor (Homo sapiens) (UniProt Q9Y5N1); assay: Inhibition of histamine H3 receptor at 1 uM; outline: as §1
[16] = molecular target: Histamine H4 receptor (Homo sapiens) (UniProt Q9H3N8); assay: Inhibition of histamine H4 receptor at 1 uM; outline: as §1
[17] = molecular target: Sodium-dependent serotonin transporter (Homo sapiens) (UniProt P31645); assay: Inhibition of SERT at 1 uM; outline: as §1
[18] = molecular target: T1, 5-hydroxytryptamine receptor 6; assay: Binding affinity to human 5-HT6 receptor
Outline: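 Radioligand binding assay at human 5-HT6 receptor; Ki values determined in triplicate.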

[19] = molecular target: T1, 5-hydroxytryptamine receptor 6; assay: Antagonist activity at human recombinant 5-HT6 receptor expressed in CHO cells assessed as inhibition of 5-HT-stimulated cAMP accumulation after 4 hrs by luciferase reporter gene assay; assay type: functional, cell-based
Outline: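 Cell-based, non-radioactive reporter gene assay measuring antagonism of 5-HT-stimulated cAMP formation at human 5-HT6 receptor; IC50 and Kb values determined in duplicate.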

CYP2C19 = CYP2C19 (Homo sapiens, UniProt P33261); assay: Inhibition of human CYP2C19 at 3 uM; assay type: ADME
Chain of CYP2C19 (P33261 whole entry, canonical isoform): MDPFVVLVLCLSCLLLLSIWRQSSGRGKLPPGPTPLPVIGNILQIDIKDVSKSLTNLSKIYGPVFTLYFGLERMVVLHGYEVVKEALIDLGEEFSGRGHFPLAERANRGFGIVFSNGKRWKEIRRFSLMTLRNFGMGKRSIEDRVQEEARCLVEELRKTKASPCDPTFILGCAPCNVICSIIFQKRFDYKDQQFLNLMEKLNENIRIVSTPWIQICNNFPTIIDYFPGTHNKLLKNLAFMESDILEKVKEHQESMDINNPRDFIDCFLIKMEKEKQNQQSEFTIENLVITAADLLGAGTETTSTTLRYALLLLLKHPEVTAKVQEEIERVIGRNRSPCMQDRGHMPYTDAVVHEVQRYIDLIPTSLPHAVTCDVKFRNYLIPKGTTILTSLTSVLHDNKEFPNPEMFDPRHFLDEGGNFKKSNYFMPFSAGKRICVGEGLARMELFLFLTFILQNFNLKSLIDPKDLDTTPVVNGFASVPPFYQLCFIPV
Outline: (§2)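 Isoform-selective inhibition assays using heterologously expressed human CYP enzymes; compounds tested at 3 μM; percent inhibition reported.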

CYP2D6 = CYP2D6 (Homo sapiens, UniProt P10635); assay: Inhibition of human CYP2D6 at 3 uM; assay type: ADME; outline: as §2
Chain of CYP2D6 (P10635 whole entry): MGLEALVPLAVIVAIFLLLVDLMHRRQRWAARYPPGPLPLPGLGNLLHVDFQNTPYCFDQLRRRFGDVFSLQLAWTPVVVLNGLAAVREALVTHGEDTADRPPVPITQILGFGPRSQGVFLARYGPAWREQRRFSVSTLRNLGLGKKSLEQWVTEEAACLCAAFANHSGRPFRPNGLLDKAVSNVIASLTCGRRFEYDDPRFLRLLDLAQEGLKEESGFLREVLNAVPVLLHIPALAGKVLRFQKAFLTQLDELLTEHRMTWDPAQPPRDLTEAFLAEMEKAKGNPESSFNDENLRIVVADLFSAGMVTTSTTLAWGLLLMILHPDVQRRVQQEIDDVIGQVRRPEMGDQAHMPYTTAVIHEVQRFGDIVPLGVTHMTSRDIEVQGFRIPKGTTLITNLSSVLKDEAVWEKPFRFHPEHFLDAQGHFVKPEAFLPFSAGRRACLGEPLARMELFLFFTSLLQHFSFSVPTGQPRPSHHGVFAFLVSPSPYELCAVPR

CYP3A4 = CYP3A4 (Homo sapiens, UniProt P08684); assay: Inhibition of human CYP3A4 at 3 uM; assay type: ADME; outline: as §2
Chain of CYP3A4 (P08684 whole entry): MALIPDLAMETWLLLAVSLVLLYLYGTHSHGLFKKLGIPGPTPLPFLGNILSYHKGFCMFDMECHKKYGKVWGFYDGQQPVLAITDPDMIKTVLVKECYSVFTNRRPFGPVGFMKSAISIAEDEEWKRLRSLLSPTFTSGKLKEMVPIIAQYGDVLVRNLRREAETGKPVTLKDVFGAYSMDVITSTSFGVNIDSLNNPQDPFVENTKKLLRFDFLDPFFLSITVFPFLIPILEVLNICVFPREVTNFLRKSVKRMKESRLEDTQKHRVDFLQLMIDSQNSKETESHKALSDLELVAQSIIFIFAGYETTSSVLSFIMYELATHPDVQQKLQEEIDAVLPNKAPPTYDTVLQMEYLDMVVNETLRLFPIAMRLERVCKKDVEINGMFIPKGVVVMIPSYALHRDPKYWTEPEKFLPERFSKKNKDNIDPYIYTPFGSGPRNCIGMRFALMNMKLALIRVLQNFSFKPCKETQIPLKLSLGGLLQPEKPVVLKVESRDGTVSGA

[20] = Drug metabolism in human liver microsomes; assay type: ADME, Microsome; conditions: read-out: Drug metabolism
[21] = Drug metabolism in rat liver microsomes; assay type: ADME, Microsome; conditions: read-out: Drug metabolism

T1 sequence (P50406 whole entry): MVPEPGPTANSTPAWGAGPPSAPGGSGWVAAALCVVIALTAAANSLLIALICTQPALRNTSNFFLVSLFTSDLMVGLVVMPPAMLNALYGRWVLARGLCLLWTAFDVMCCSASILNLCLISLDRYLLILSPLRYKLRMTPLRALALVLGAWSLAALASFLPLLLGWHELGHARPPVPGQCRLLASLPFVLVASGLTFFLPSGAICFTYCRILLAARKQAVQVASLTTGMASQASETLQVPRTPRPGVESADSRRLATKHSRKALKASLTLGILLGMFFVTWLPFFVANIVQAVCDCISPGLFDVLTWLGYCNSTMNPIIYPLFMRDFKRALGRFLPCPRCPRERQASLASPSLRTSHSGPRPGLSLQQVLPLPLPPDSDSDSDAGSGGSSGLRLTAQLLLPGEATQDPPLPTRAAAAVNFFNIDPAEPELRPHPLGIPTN

## CN(C)C1CCc2c(c3cc(Cl)ccc3n2S(=O)(=O)c2ccccc2)C1 (racemic)
[1]
  pKi: 7.79

## CSc1ccc2c(c1)c1c(n2S(=O)(=O)c2cccc(Cl)c2)CCC(N(C)C)C1 (racemic)
[1]
  pKi: 8.57

## COc1ccc2c(c1)c1c(n2S(=O)(=O)c2cccc(C(F)(F)F)c2)CCC(N(C)C)C1 (racemic)
[1]
  pKi: 8.43

## COc1ccc2c(c1)c1c(n2S(=O)(=O)c2cccc(C(F)(F)F)c2)CCC(N)C1 (racemic)
[1]
  pKi: 7.41

## CN(C)C1CCc2c(c3cc(Cl)ccc3n2S(=O)(=O)c2ccccc2Br)C1 (racemic)
[1]
  pKi: 8.09

## CN(C)C1CCc2c(c3ccccc3n2S(=O)(=O)c2ccccc2)C1 (racemic)
[1]
  pKi: 8.05

## CN(C)C1CCc2c(c3ccccc3n2S(=O)(=O)c2cccc(Cl)c2)C1 (racemic)
[2]
  inhibition: 32.1%
[3]
  inhibition: 4.24%
[4]
  inhibition: 39.9%
[1]
  pKi: 8.38
[5]
  inhibition: 1.49%
[6]
  inhibition: 7.92%
[7]
  inhibition: 0%
[8]
  inhibition: 7.37%
[9]
  inhibition: 10.3%
[10]
  inhibition: 29.9%
[11]
  inhibition: 15.3%
[12]
  inhibition: 7.21%
[13]
  inhibition: 50.3%
[14]
  inhibition: 35.2%
[15]
  inhibition: 11%
[16]
  inhibition: 4.9%
[17]
  inhibition: 2.69%

## COc1ccc2c(c1)c1c(n2S(=O)(=O)c2ccccc2F)CCC(N(C)C)C1 (racemic)
[1]
  pKi: 8.44

## CN(C)C1CCc2c(c3cc(Cl)ccc3n2S(=O)(=O)c2cccc(C(F)(F)F)c2)C1 (racemic)
[1]
  pKi: 7.91

## CN(C)C1CCc2c(c3cc(F)ccc3n2S(=O)(=O)c2cccc(Cl)c2)C1 (racemic)
[1]
  pKi: 8.30

## Cc1ccc(S(=O)(=O)n2c3c(c4cc(Cl)ccc42)CC(N(C)C)CC3)cc1 (racemic)
[1]
  pKi: 7.74

## NC1Cc2cccc3c2c(cn3S(=O)(=O)c2ccccc2)C1 (configuration not stated)
[18]
  pKi: 8.80

## CN(C)C1CCc2c(c3cc(Br)ccc3n2S(=O)(=O)c2cc(C(F)(F)F)ccc2Cl)C1 (racemic)
[1]
  pKi: 7.15

## CC(C)c1ccc(S(=O)(=O)n2c3c(c4cc(Br)ccc42)CC(N(C)C)CC3)cc1 (racemic)
[1]
  pKi: 8.12

## CN(C)C1CCc2c(c3cc(F)cc(F)c3n2S(=O)(=O)c2ccccc2)C1 (racemic)
[1]
  pKi: 8.10

## CN(C)C1CCc2c(c3cc(Br)ccc3n2S(=O)(=O)c2cccc(C(F)(F)F)c2)C1 (racemic)
[1]
  pKi: 8.26

## CSc1ccc2c(c1)c1c(n2S(=O)(=O)c2ccccc2)CCC(N(C)C)C1 (racemic)
[1]
  pKi: 8.34

## CN(C)C1CCc2c(c3cc(Br)ccc3n2S(=O)(=O)c2ccc(F)c(F)c2F)C1 (racemic)
[1]
  pKi: 7.21

## COc1ccc2c(c1)c(CCN(C)C)c1n2S(=O)(=O)c2ccccc2-1
[18]
  pKi: 7.02

## COc1ccc(S(=O)(=O)n2c3c(c4cc(SC)ccc42)CC(N(C)C)CC3)cc1 (racemic)
[1]
  pKi: 8.16

## CN(C)C1CCc2c(c3ccccc3n2S(=O)(=O)c2ccccc2F)C1 (racemic)
[1]
  pKi: 7.98

## COc1ccc2c(c1)c1c(n2S(=O)(=O)c2ccccc2Cl)CCC(N(C)C)C1 (racemic)
[1]
  pKi: 8.33

## NC1CCc2c(c3ccccc3n2S(=O)(=O)c2cccc(C(F)(F)F)c2)C1 (racemic)
[1]
  pKi: 7.13

## CN(C)C1CCc2c(c3cc(Br)ccc3n2S(=O)(=O)c2ccccc2)C1 (racemic)
[2]
  inhibition: 67.4%
[3]
  inhibition: 4.22%
[4]
  inhibition: 24.8%
[1]
  pKi: 8.74
[5]
  inhibition: 2.77%
[6]
  inhibition: 16.2%
[19]
  pIC50: 5.69
  Kb: 21.5 nM
[7]
  inhibition: 0%
CYP2C19
  inhibition at 3 µM: 50%
CYP2D6
  inhibition at 3 µM: 50%
[8]
  inhibition: 15.2%
[9]
  inhibition: 3.85%
[10]
  inhibition: 22.3%
[11]
  inhibition: 16.4%
[12]
  inhibition: 7.7%
[13]
  inhibition: 43.9%
[14]
  inhibition: 51.4%
[15]
  inhibition: 23.4%
[16]
  inhibition: 0%
CYP3A4
  inhibition at 3 µM: 10%
[17]
  inhibition: 0%

## CN(C)C1CCc2c(c3ccccc3n2S(=O)(=O)c2ccc(Br)cc2)C1 (racemic)
[1]
  pKi: 7.81

## COc1ccc(S(=O)(=O)n2c3c(c4cc(OC)ccc42)CC(N(C)C)CC3)cc1 (racemic)
[1]
  pKi: 7.70

## CN(C)C1CCc2c(c3ccccc3n2S(=O)(=O)c2ccccc2Cl)C1 (racemic)
[1]
  pKi: 8.04

## CN(C)C1CCc2c(c3cc(F)ccc3n2S(=O)(=O)c2ccccc2Br)C1 (racemic)
[1]
  pKi: 8.30

## CNC1CCc2c(c3cc(OC)ccc3n2S(=O)(=O)c2cccc(C(F)(F)F)c2)C1 (racemic)
[1]
  pKi: 7.88

## CN(C)C1CCc2c(c3cc(Cl)ccc3n2S(=O)(=O)c2ccc(Br)cc2)C1 (racemic)
[1]
  pKi: 7.39

## CN(C)C1CCc2c(c3ccccc3n2S(=O)(=O)c2ccccc2Br)C1 (racemic)
[1]
  pKi: 8.55

## COc1ccc(S(=O)(=O)n2c3c(c4cc(Br)ccc42)CC(N(C)C)CC3)cc1 (racemic)
[1]
  pKi: 7.54

## COc1ccc(S(=O)(=O)n2c3c(c4ccccc42)CC(N(C)C)CC3)cc1 (racemic)
[1]
  pKi: 7.69

## CN(C)C1CCc2c(c3cc(Br)ccc3n2S(=O)(=O)c2ccc(F)c(F)c2)C1 (racemic)
[1]
  pKi: 7.54

## Cc1ccc(S(=O)(=O)n2c3c(c4ccccc42)CC(N(C)C)CC3)cc1 (racemic)
[1]
  pKi: 8.08

## CNC1CCc2c(c3ccccc3n2S(=O)(=O)c2cccc(C(F)(F)F)c2)C1 (racemic)
[1]
  pKi: 7.77

## CN(C)C1CCc2c(c3ccccc3n2S(=O)(=O)c2cccc(C(F)(F)F)c2)C1 (racemic)
[2]
  inhibition: 60.4%
[3]
  inhibition: 5.26%
[4]
  inhibition: 49.1%
[1]
  pKi: 8.72
[5]
  inhibition: 20.7%
[6]
  inhibition: 8.72%
[19]
  pIC50: 5.71
  Kb: 20.4 nM
[7]
  inhibition: 18.4%
CYP2C19
  inhibition at 3 µM: 50%
[20]
  metabolised: 17%
CYP2D6
  inhibition at 3 µM: 50%
[21]
  metabolised: 72%
[8]
  inhibition: 5.6%
[9]
  inhibition: 18%
[10]
  inhibition: 44.5%
[11]
  inhibition: 16.3%
[12]
  inhibition: 24.8%
[13]
  inhibition: 57.5%
[14]
  inhibition: 19.6%
[15]
  inhibition: 26.8%
[16]
  inhibition: 4.14%
CYP3A4
  inhibition at 3 µM: 10%
[17]
  inhibition: 9.14%
